In ChEMBL document CHEMBL3272355, “Structure--activity relationships in cephalosporins prepared from penicillins. 1. 7beta-Acylamino derivatives of 3-benzyl- and 3-(3-pyridylmethyl)ceph-3-em-4-carboxylic acids” (1977):
≈ marks a conversion by molar mass, not a printed value.

Legend:
Staphylococcus aureus [1] = test: Antibacterial activity against Staphylococcus aureus Oxford assessed as growth inhibition after 18 hrs by serial dilution method; type: functional
Outline: (§1)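 Agar dilution MIC: serial dilutions in nutrient agar, each spot-inoculated with 0.001 mL of undiluted overnight broth culture. MIC read after 18 h incubation at 37 °C.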

Staphylococcus aureus [2] = test: Antibacterial activity against beta-lactamase producing benzylpenicillin-resistant Staphylococcus aureus Russell assessed as growth inhibition after 18 hrs by serial dilution method; type: functional
Escherichia coli = test: Antibacterial activity against Escherichia coli assessed as growth inhibition after 18 hrs by serial dilution method; type: functional; outline: as §1
Salmonella typhi = test: Antibacterial activity against Salmonella typhi assessed as growth inhibition after 18 hrs by serial dilution method; type: functional, Salmonella enterica subsp. enterica serovar Typhi; details: Salmonella enterica
Shigella sonnei = test: Antibacterial activity against Shigella sonnei assessed as growth inhibition after 18 hrs by serial dilution method; type: functional; outline: as §1
Klebsiella aerogenes = test: Antibacterial activity against Klebsiella aerogenes assessed as growth inhibition after 18 hrs by serial dilution method; type: functional; outline: as §1
Proteus mirabilis = test: Antibacterial activity against Proteus mirabilis assessed as growth inhibition after 18 hrs by serial dilution method; type: functional; outline: as §1

Row | SMILES | MIC (Staphylococcus aureus [1]) [µg/mL] | MIC (Staphylococcus aureus [2]) [µg/mL] | MIC (Escherichia coli) [µg/mL] | MIC (Salmonella typhi) [µg/mL] | MIC (Shigella sonnei) [µg/mL] | MIC (Klebsiella aerogenes) [µg/mL] | MIC (Proteus mirabilis) [µg/mL]
1 | O=C(Cc1cccs1)N[C@@H]1C(=O)N2C(C(=O)[O-])=C(C[n+]3ccccc3)CS[C@H]12 [CEPHALORIDINE] | 0.02 (≈ 0.0481 µM) | 1.25 (≈ 3.01 µM) | 5 (≈ 12 µM) | 1.25 (≈ 3.01 µM) | 1.25 (≈ 3.01 µM) | 2.5 (≈ 6.02 µM) | 5 (≈ 12 µM)
2 | CCSCC(=O)N[C@@H]1C(=O)N2C(C(=O)O)=C(Cc3ccccc3)CS[C@H]12 | 0.12 (≈ 0.306 µM) | 1.25 (≈ 3.18 µM) | > 125 | 125 (≈ 318 µM) | > 125 | > 125 | > 125
3 | O=C(O)C1=C(Cc2ccccc2)CS[C@@H]2[C@H](NC(=O)[C@H](O)c3ccccc3)C(=O)N12 | 0.12 (≈ 0.283 µM) | 12.5 (≈ 29.4 µM) | 125 (≈ 294 µM) | 50 (≈ 118 µM) | 50 (≈ 118 µM) | 50 (≈ 118 µM) | > 500
4 | N[C@@H](C(=O)N[C@@H]1C(=O)N2C(C(=O)O)=C(Cc3ccccc3)CS[C@H]12)C1CC1 | 5 (≈ 12.9 µM) | 12.5 (≈ 32.3 µM) | > 250 | > 250 | > 250 | > 250 | > 250
5 | NC(C(=O)N[C@@H]1C(=O)N2C(C(=O)O)=C(Cc3cccnc3)CS[C@H]12)c1cccs1 (stereo not given in full) | 0.5 (≈ 1.16 µM) | 5 (≈ 11.6 µM) | 12.5 (≈ 29 µM) | 2.5 (≈ 5.81 µM) | 5 (≈ 11.6 µM) | 5 (≈ 11.6 µM) | 12.5 (≈ 29 µM)
6 | CC1=C(C(=O)O)N2C(=O)[C@@H](NC(=O)[C@H](N)c3ccccc3)[C@H]2SC1 [CEPHALEXIN ANHYDROUS] | 1.25 (≈ 3.6 µM) | 5 (≈ 14.4 µM) | 12.5 (≈ 36 µM) | 5 (≈ 14.4 µM) | 5 (≈ 14.4 µM) | 5 (≈ 14.4 µM) | 12.5 (≈ 36 µM)
7 | O=C(COc1ccccc1)N[C@@H]1C(=O)N2C(C(=O)O)=C(Cc3cccnc3)CS[C@H]12 | 0.02 (≈ 0.047 µM) | 0.12 (≈ 0.282 µM) | 500 (≈ 1180 µM) | 500 (≈ 1180 µM) | 500 (≈ 1180 µM) | 500 (≈ 1180 µM) | 125 (≈ 294 µM)
8 | CCSCC(=O)N[C@@H]1C(=O)N2C(C(=O)O)=C(Cc3cccnc3)CS[C@H]12 | 0.05 (≈ 0.127 µM) | 1.25 (≈ 3.18 µM) | 50 (≈ 127 µM) | 50 (≈ 127 µM) | 50 (≈ 127 µM) | 50 (≈ 127 µM) | 25 (≈ 63.5 µM)
9 | C[C@@H](N)C(=O)N[C@@H]1C(=O)N2C(C(=O)O)=C(Cc3ccccc3)CS[C@H]12 | 5 (≈ 13.8 µM) | 10 (≈ 27.7 µM) | > 100 | > 100 | > 100 | > 100 | > 100
10 | O=C(O)C1=C(Cc2ccccc2)CS[C@@H]2[C@H](NC(=O)C(F)(F)F)C(=O)N12 | 2.5 (≈ 6.47 µM) | 12.5 (≈ 32.4 µM) | > 500 | > 500 | > 500 | > 500 | 500 (≈ 1290 µM)
11 | O=C(Cc1cccs1)N[C@@H]1C(=O)N2C(C(=O)O)=C(Cc3ccccc3)CS[C@H]12 | 0.05 (≈ 0.121 µM) | 10 (≈ 24.1 µM) | 200 (≈ 482 µM) | 200 (≈ 482 µM) | 200 (≈ 482 µM) | > 200 | > 200
12 | O=C(O)CSCC(=O)N[C@@H]1C(=O)N2C(C(=O)O)=C(Cc3ccccc3)CS[C@H]12 | 5 (≈ 11.8 µM) | 25 (≈ 59.2 µM) | > 500 | 250 (≈ 592 µM) | 250 (≈ 592 µM) | > 500 | 125 (≈ 296 µM)
13 | N[C@@H](C(=O)N[C@@H]1C(=O)N2C(C(=O)O)=C(Cc3ccccc3)CS[C@H]12)c1ccc(O)cc1 | 0.12 (≈ 0.273 µM) | 1.25 (≈ 2.84 µM) | 12.5 (≈ 28.4 µM) | 5 (≈ 11.4 µM) | 12.5 (≈ 28.4 µM) | 5 (≈ 11.4 µM) | 25 (≈ 56.9 µM)
14 | N#CCC(=O)N[C@@H]1C(=O)N2C(C(=O)O)=C(Cc3ccccc3)CS[C@H]12 | 0.12 (≈ 0.336 µM) | 0.5 (≈ 1.4 µM) | 500 (≈ 1400 µM) | 250 (≈ 700 µM) | 500 (≈ 1400 µM) | > 500 | > 500
15 | O=C(Cc1ccncc1)N[C@@H]1C(=O)N2C(C(=O)O)=C(Cc3ccccc3)CS[C@H]12 | 0.05 (≈ 0.122 µM) | 5 (≈ 12.2 µM) | 50 (≈ 122 µM) | 50 (≈ 122 µM) | 50 (≈ 122 µM) | 100 (≈ 244 µM) | 100 (≈ 244 µM)
